Experimental data published in ChEMBL document CHEMBL1147227, “Annularins A-H: new polyketide metabolites from the freshwater aquatic fungus Annulatascus triseptatus” (2003).
The source made the active and inactive calls. No cut-off for these calls is given here.

What was measured:
Candida albicans = experiment: Antifungal activity against Candida albicans ATCC 90029 at 200 ug/disk by standard disk assay; assay type: functional, organism-based
Bacillus subtilis = experiment: Antibacterial activity against Bacillus subtilis ATCC 6051 at 200 ug/disk by standard disk assay; assay type: functional; details: read-out: IZ
Method in brief: (§1)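 Paper-disk diffusion assay with 200 µg of test material loaded per disk. Activity was read as the zone of inhibition, recorded in mm.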

Aspergillus flavus = experiment: Antifungal activity against Aspergillus flavus NRRL 6541 at 200 ug/disk by standard disk assay; assay type: functional, organism-based
Staphylococcus aureus = experiment: Antibacterial activity against Staphylococcus aureus ATCC 29213 at 200 ug/disk by standard disk assay; assay type: functional; details: read-out: IZ; method in brief: as §1

Row | Structure (SMILES) | Activity (Candida albicans) | zone of inhibition at 200 µg/disc (Bacillus subtilis) [mm] | Activity (Aspergillus flavus) | zone of inhibition at 200 µg/disc (Staphylococcus aureus) [mm]
1 | CCC1OC(=O)c2c(OC)cc(=O)oc21 (stereo not drawn) [ANNULARIN F] | inactive | 8 |  | 
2 | CCCc1oc(=O)cc(OC)c1C |  |  | inactive | 
3 | CCCc1oc(=O)cc(OC)c1CO | inactive | 8 |  | 
4 | CC[C@H](O)c1oc(=O)cc(OC)c1CO | inactive | 8 |  | 14
